The source of these data is ChEMBL document CHEMBL1154183, “Structure-based optimization of potent and selective inhibitors of the tyrosine kinase erythropoietin producing human hepatocellular carcinoma receptor B4 (EphB4)” (J Med Chem, 2009).

For test [1], the target named is Cytoplasmic tyrosine-protein kinase BMX (Homo sapiens) (UniProt P51813). Kind of test: Binding affinity to BMX assessed as percentage of kinase remaining bound to the bead at 1 uM by T7 phage display based binding assay. An outline of the steps:
(§1)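 Competition binding assay run by a contract lab. Each kinase was expressed as a fusion to T7 phage, full-length for small kinases and catalytic domain for large ones. Phage were mixed with an immobilized known kinase inhibitor on streptavidin magnetic beads and with test compound at a single 1 μM. Kinase/phage still bound to the beads was quantified by qPCR and expressed as % of DMSO control.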

Test [2] deals with Protein-tyrosine kinase 6 (Homo sapiens) (UniProt Q13882). The test is described as follows: Binding affinity to BRK assessed as percentage of kinase remaining bound to the bead at 1 uM by T7 phage display based binding assay. The gist of the method:
as §1

Test [3] has as its target Proto-oncogene tyrosine-protein kinase Src (Homo sapiens) (UniProt P12931). The test is described as follows: Inhibition of Src assessed as remaining enzyme activity at 1 uM relative to DMSO.
The target of test [4] is RAC-beta serine/threonine-protein kinase (Homo sapiens) (UniProt P31751). Kind of test: Inhibition of PKBbeta assessed as remaining enzyme activity at 1 uM relative to DMSO. The gist of the method: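 Radiometric kinase assay run robotically at room temperature for 30 min. Contained 10 mM magnesium acetate and [γ-33P]ATP (800 cpm/pmol) at 5, 20 or 50 μM, chosen per kinase to be at or below its ATP Km. Reactions were started with MgATP, stopped with orthophosphoric acid and spotted onto P81 filters. Result is mean % activity of duplicates at one inhibitor concentration versus DMSO control.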
Chain of RAC-beta serine/threonine-protein kinase (Homo sapiens) (P31751 whole entry): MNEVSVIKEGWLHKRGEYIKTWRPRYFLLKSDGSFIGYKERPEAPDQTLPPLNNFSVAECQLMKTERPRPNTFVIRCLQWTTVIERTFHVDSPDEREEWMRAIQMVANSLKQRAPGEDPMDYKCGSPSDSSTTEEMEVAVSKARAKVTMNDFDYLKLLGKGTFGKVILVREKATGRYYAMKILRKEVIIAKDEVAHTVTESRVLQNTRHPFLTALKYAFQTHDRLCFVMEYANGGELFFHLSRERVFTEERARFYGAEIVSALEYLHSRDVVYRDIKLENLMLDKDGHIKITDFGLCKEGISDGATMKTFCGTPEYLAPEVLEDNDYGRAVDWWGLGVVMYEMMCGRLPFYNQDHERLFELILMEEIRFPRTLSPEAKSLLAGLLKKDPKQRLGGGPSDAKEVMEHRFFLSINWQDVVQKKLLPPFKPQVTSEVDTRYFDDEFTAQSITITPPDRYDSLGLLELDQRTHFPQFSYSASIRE

The target in test [5] is Mitogen-activated protein kinase 11 (Homo sapiens) (UniProt Q15759). The test is described as follows: Inhibition of p38beta assessed as remaining enzyme activity at 3 uM relative to DMSO.
Chain of Mitogen-activated protein kinase 11 (Homo sapiens) (Q15759 whole entry): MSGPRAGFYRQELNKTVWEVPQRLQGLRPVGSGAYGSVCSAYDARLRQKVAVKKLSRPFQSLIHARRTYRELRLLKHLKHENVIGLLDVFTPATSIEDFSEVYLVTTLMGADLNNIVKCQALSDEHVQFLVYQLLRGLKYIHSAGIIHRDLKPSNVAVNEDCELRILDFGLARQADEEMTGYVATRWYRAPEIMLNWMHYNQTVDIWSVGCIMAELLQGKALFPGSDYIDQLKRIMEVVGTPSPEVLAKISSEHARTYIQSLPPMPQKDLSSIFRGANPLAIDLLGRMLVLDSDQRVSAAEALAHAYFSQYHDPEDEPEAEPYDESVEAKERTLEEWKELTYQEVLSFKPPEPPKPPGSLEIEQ
In test [6] the target is Myosin light chain kinase, smooth muscle (Homo sapiens) (UniProt Q15746). Kind of test: Inhibition of SmMLCK assessed as remaining enzyme activity at 3 uM relative to DMSO.
Chain of Myosin light chain kinase, smooth muscle (Homo sapiens) (Q15746 whole entry): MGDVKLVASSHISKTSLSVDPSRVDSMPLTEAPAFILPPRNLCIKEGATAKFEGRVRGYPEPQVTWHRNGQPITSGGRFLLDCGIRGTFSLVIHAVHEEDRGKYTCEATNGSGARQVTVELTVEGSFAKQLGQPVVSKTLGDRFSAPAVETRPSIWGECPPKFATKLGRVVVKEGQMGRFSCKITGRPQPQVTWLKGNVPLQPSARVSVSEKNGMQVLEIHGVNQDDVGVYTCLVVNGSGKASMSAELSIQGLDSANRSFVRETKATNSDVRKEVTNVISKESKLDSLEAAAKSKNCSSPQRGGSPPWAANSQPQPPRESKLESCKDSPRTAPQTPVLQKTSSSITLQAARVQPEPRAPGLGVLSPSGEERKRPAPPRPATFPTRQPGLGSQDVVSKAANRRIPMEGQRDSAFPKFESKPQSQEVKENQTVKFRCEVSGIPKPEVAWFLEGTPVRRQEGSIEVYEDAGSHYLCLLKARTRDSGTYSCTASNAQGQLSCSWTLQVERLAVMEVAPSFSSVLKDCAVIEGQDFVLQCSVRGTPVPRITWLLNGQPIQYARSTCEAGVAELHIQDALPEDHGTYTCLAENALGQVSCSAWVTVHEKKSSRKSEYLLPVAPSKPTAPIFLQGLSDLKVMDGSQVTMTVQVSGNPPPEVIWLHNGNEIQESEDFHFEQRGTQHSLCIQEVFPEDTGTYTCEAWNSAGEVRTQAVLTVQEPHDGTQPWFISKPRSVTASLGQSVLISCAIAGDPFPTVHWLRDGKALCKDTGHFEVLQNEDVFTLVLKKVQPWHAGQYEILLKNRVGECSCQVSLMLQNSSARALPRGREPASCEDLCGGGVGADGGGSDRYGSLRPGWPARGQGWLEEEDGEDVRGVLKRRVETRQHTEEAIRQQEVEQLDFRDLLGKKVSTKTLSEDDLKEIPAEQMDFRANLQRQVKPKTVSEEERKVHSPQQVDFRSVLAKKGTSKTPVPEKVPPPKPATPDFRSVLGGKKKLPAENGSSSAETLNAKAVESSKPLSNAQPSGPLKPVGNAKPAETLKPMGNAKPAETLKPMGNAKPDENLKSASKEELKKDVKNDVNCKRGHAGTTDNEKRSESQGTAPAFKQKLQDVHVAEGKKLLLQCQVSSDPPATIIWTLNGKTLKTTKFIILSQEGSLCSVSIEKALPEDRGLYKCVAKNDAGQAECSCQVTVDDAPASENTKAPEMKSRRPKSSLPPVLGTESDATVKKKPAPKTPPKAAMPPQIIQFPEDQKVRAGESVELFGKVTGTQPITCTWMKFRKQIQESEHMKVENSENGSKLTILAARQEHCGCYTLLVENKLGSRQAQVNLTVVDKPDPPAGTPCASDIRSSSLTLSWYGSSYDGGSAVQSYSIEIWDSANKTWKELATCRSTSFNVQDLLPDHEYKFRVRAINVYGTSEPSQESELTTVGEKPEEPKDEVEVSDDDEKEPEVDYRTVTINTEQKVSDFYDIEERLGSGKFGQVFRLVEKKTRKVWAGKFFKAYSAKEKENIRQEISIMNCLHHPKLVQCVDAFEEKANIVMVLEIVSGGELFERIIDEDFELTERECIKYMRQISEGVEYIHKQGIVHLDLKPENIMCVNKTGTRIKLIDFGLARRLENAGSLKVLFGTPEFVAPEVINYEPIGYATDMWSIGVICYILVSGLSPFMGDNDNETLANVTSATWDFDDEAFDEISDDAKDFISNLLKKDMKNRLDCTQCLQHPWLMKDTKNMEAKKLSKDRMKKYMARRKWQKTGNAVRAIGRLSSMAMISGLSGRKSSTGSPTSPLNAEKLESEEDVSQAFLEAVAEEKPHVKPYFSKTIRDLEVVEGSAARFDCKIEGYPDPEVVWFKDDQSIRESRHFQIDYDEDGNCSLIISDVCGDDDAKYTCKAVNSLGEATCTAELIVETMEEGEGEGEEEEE
The target of test [7] is Cyclin-dependent kinase 2 (Homo sapiens) (UniProt P24941). The test is described as follows: Inhibition of CDK2 assessed as remaining enzyme activity at 3 uM relative to DMSO. The gist of the method: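 Dundee kinase panel, radiometric: [γ-33P]ATP (800 cpm/pmol) at 5, 20 or 50 μM, at or below each kinase's ATP Km; 10 mM magnesium acetate; robotic, room temperature, 30 min. Reactions started with MgATP, stopped with orthophosphoric acid, spotted onto P81 filters. Inhibitor tested at a single concentration; mean % activity of duplicates relative to DMSO control.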

Chain of Cytoplasmic tyrosine-protein kinase BMX (Homo sapiens) (P51813 whole entry, the tested form may be a part): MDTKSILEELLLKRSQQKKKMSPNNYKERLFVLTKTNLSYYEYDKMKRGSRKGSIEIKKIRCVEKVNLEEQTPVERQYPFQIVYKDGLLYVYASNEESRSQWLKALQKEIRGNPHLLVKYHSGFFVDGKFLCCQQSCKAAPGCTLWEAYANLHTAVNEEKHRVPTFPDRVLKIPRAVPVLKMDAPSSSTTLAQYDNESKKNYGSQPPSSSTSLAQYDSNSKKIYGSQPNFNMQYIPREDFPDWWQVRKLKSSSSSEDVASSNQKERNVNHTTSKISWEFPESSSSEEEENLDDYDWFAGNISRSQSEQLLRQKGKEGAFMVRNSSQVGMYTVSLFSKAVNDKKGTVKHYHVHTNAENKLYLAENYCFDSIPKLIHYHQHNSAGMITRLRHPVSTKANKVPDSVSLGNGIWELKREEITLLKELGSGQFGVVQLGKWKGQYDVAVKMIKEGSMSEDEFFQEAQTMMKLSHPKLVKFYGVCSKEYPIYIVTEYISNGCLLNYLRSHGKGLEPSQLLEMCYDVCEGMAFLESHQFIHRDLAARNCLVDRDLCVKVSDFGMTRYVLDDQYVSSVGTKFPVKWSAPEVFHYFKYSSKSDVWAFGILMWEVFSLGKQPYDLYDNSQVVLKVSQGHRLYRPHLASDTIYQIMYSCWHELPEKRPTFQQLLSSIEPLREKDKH
Chain of Proto-oncogene tyrosine-protein kinase Src (Homo sapiens) (P12931 2-536 limits assumed): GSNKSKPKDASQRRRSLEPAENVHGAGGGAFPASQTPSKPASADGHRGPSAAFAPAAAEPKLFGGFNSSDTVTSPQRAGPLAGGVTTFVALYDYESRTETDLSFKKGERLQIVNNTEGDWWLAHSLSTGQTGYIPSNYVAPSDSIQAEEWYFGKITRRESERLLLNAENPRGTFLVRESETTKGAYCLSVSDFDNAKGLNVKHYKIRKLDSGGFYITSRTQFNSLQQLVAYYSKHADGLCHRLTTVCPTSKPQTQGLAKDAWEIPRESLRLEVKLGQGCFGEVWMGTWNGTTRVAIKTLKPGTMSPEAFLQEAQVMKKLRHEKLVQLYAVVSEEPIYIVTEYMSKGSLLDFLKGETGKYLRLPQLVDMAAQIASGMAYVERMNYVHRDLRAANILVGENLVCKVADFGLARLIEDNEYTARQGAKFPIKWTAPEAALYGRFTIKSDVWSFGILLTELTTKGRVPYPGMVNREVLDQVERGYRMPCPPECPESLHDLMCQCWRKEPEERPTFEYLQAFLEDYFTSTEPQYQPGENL
Chain of Protein-tyrosine kinase 6 (Homo sapiens) (Q13882 whole entry, looked up): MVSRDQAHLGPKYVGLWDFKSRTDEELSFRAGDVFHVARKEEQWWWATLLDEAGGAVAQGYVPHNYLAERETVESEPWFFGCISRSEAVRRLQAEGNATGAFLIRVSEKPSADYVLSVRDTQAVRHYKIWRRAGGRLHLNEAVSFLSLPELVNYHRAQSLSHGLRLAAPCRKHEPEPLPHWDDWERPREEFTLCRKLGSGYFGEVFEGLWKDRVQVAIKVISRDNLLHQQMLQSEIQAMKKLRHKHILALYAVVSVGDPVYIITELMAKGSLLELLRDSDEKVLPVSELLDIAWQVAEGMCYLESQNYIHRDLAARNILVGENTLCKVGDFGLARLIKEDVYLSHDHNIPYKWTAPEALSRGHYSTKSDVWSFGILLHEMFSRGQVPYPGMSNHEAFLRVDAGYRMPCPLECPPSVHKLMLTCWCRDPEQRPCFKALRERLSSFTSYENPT

As to `COc1ccccc1-n1c(-c2cc(O)ccc2C)cn2c3c(=O)[nH]c(=O)n(C)c3nc12`, the Activity in test [1] amounted to 55%; in test [2], 12%; in test [3], 9%; in test [4], 104%.
In the case of `COc1ccccc1-n1c(-c2ccccc2C)cn2c3c(=O)[nH]c(=O)n(C)c3nc12`, the Activity in test [5] is 93%; in test [6], 91%; in test [7], 97%.
